# Assay results reported in ChEMBL document CHEMBL4152184, “NB 06: From a simple lysosomotropic aSMase inhibitor to tools for elucidating the role of lysosomes in signaling apoptosis and LPS-induced inflammation” (Eur J Med Chem, 2018).
# Activity calls are given as the source filed them. No cut-off for these calls is given here.
# Legend:
# PBMC [1] = experiment: Inhibition of mmLDL-stimulated apoptosis in human PBMC assessed as apoptotic cells at 2 uM preincubated for 30 mins followed by mmLDL stimulation measured after 4 hrs by YO-PRO-1/Hoechst 33342 staining based assay (reference value: 100%); type: functional; parameters: scale not given: the % may be the effect or the level left
# Method in brief: (§1)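 PBMC pre-incubated 30 min with 2 μM compound, then stimulated with mmLDL (27 μg/mL; line 5) or TNFalpha (3 ng/mL; line 1) for 4 h. Apoptotic cells stained with YO-PRO-1 and all cells with Hoechst 33342. Each plate had control, stimulus, compound alone and compound plus stimulus; n = 3. Values are on a 0% (untreated control, corrected for spontaneous apoptosis) to 100% (stimulus alone) scale; means ± SE.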
# [2] = target: T1, Sphingomyelin phosphodiesterase (Homo sapiens, UniProt P17405); experiment: Inhibition of mmLDL-stimulated acid sphingomyelinase in human PBMC lysates using BODIPY FL C5-sphingomyelin as substrate preincubated for 30 mins followed by mmLDL stimulation measured after 2 hrs by HPLC method
# T1 sequence (P17405 whole entry): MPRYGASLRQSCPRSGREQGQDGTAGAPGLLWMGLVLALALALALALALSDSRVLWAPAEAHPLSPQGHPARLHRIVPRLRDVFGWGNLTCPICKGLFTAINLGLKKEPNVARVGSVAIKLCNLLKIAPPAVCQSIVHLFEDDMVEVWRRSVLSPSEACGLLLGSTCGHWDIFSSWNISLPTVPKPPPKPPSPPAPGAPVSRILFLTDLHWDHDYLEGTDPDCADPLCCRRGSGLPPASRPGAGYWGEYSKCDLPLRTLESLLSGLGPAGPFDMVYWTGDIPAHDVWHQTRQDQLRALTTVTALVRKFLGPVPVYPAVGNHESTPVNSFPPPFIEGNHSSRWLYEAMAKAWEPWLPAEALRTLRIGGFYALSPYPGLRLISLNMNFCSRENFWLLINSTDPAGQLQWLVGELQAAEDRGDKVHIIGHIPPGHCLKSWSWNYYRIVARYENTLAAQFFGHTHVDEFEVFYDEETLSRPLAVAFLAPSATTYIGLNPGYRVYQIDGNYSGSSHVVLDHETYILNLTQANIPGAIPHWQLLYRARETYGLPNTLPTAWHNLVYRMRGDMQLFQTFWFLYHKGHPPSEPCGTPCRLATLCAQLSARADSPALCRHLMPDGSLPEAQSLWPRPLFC
# PBMC [3] = experiment: Inhibition of TNFalpha-stimulated apoptosis in human PBMC assessed as apoptotic cells at 2 uM preincubated for 30 mins followed by TNFalpha stimulation measured after 4 hrs by YO-PRO-1/Hoechst 33342 staining based assay relative to control; type: functional; parameters: scale not given: the % may be the effect or the level left; method in brief: as §1
# [4] = target: T2, Sphingomyelin phosphodiesterase (Homo sapiens) (UniProt P17405); experiment: Inhibition of mmLDL-stimulated acid sphingomyelinase in human PBMC lysates assessed as enzyme residual activity at 25 uM using BODIPY FL C5-sphingomyelin as substrate preincubated for 30 mins followed by mmLDL stimulation measured after 2 hrs by HPLC method
# T2 sequence (whole entry): T1 sequence (P17405 whole entry)
# [5] = target: T2, Sphingomyelin phosphodiesterase (Homo sapiens); experiment: Inhibition of mmLDL-stimulated acid sphingomyelinase in human PBMC lysates at 0.5 to 50 uM preincubated for 30 mins followed by mmLDL stimulation measured after 4 hrs by YO-PRO-1/Hoechst 33342 staining based assay
SMILES,IC50 [2],Activity [4],inhibition [5],Activity (PBMC [1]),Activity (PBMC [3])
COc1ccc(CCN(C)CCCN2c3ccccc3CCc3ccccc32)cc1,–,–,–,36%,30%
COc1ccc(CCN2CCCN(C3c4ccccc4CCc4ccccc43)C2)cc1,–,–,–,27%,17%
COc1ccc(CCNCc2cccc3ccccc23)cc1OC,96 µM,–,–,86%,–
COc1ccc(CCN(C)CCCN2c3ccccc3Sc3ccc(Cl)cc32)cc1,–,–,–,71%,–
COc1ccc(CCN2[C@H](C)CN(CCCn3c4ccccc4c4ccccc43)C[C@@H]2C)cc1,–,–,–,25%,0%
COc1ccc(CCN(C)CCCN(c2ccccc2)c2ccccc2)cc1OC,–,–,–,59%,–
COc1ccc(CCN(C)CCCN2c3ccccc3Oc3ccccc32)cc1,–,–,–,25%,43%
COc1ccc(CCN2CCCn3c4c(c5ccccc53)CCCC42)cc1 (stereo not given),15 µM,–,–,25%,–
COc1ccc(CCN(C)CCN2c3ccccc3Sc3ccccc32)cc1OC,–,–,–,72%,–
COc1ccc(CCN2CCN(CCn3c4ccccc4c4ccccc43)CC2)cc1,–,–,–,14%,16%
COc1ccc(CCN(C)CCCn2ccc3ccccc32)cc1,21 µM,–,–,84%,–
COc1ccc(CCN(C)CCN2c3ccccc3CCc3ccccc32)cc1OC,–,–,–,30%,58%
COc1ccc(CCN(C)CCN2c3ccccc3Sc3ccccc32)cc1,–,–,–,25%,25%
COc1ccc(Cn2c(=O)[nH]c3ccccc3c2=O)cc1,> 250 µM,–,–,57%,59%
COc1ccc(CN(C)CCCn2c3ccccc3c3ccccc32)cc1,–,–,–,17%,–
COc1ccc(Cn2c(=O)c3ccccc3n(Cc3ccc(OC)cc3)c2=O)cc1,> 250 µM,–,–,4%,–
COc1ccc(CCNCc2cccc3ccccc23)cc1,240 µM,–,–,100%,–
COc1ccc(CCN(Cc2ccccc2)c2ccccn2)cc1,> 250 µM,–,–,85%,–
COc1ccc(CCN2CCn3c4c(c5ccccc53)CCCC42)cc1 (stereo not given),> 250 µM,–,–,19%,–
COc1ccc(CCN(C)CCCN(c2ccccc2)c2ccccc2)cc1,> 250 µM,–,–,35%,–
COc1ccc(CCNCCNc2cccc3ccccc23)cc1,116 µM,–,–,87%,–
COc1ccc(CCNCCNc2cccc3ccccc23)cc1OC,112 µM,–,–,65%,–

# Further lines, with some results ahead:
IC50 [2],Activity [4],inhibition [5],SMILES,Activity (PBMC [1]),Activity (PBMC [3])
141 µM,–,–,COc1ccc(CCN2[C@H](C)CN(CCCn3c4ccccc4c4ccccc43)C[C@@H]2C)cc1OC,35%,–
38 µM,–,–,COc1ccc(CCN(C)CCCN2C(=O)COc3ccccc32)cc1,–,–
12 µM,–,–,COc1ccc(CCN(C)CCCN2c3ccccc3Sc3ccc(Cl)cc32)cc1OC,31%,18%
–,20%,–,CNCCCN1c2ccccc2CCc2ccccc21,–,–
10 µM,–,Active,COc1cc(CCN(C)CCCn2c3ccccc3c3ccccc32)c(OC)cc1CCN(C)CCCn1c2ccccc2c2ccccc21,7%,–
> 250 µM,–,–,COc1ccc(CC(=O)N(C)CCCn2c3ccccc3c3ccccc32)cc1,100%,–
9 µM,–,–,COc1ccc(CCN(C)CCCN2c3ccccc3Sc3ccccc32)cc1,100%,–
14 µM,–,–,COc1ccc(CCN(C)CCCn2c3ccccc3c3ccccc32)cc1OC,24%,41%
17 µM,–,–,COc1ccc(CCNCCCNC2c3ccccc3CCc3ccccc32)cc1,–,–
156 µM,–,–,COc1ccc(Cn2c3ccccc3c3ccccc32)cc1,14%,30%
17 µM,–,–,COc1ccc(CCN(C)CCN2c3ccccc3CCc3ccccc32)cc1,49%,35%
39 µM,–,–,COc1ccc(CCNCCCNC2c3ccccc3CCc3ccccc32)cc1OC,43%,–
31 µM,–,–,COc1ccc(CCN(C)CCCN2c3ccccc3CCc3ccccc32)cc1OC,73%,–
> 250 µM,–,–,COc1ccc(CC(=O)N(C)CCN2c3ccccc3CCc3ccccc32)cc1,94%,90%
5 µM,–,–,CN(C)CCCN1c2ccccc2CCc2ccccc21 [IMIPRAMINE],15%,16%
43 µM,–,–,COc1ccc(CCN2[C@H](C)CN(CCCN3c4ccccc4Oc4ccccc43)C[C@@H]2C)cc1,10%,–
13 µM,–,–,COc1ccc(CCN(C)CCCN2c3ccccc3Oc3ccccc32)cc1OC,36%,–
16 µM,–,–,COc1ccc(CCN(C)CCCN2c3ccccc3Sc3ccccc32)cc1OC,52%,–
107 µM,–,–,COc1ccc(CC(=O)N(C)CCCN2c3ccccc3CCc3ccccc32)cc1,69%,–
10 µM,–,–,COc1ccc(CCN(C)CCC=C2c3ccccc3CCc3ccccc32)cc1,10%,–
> 250 µM,–,–,COc1ccc(CC(=O)N(C)CCCN2c3ccccc3Sc3ccc(Cl)cc32)cc1OC,41%,–
17 µM,–,–,COc1ccc(CCN(C)CCCN2Cc3ccccc3CCc3ccccc32)cc1,8%,2%
> 250 µM,–,–,COc1ccc(CCN(C)C(F)(F)C(F)(F)C(F)(F)C(F)(F)n2c3ccccc3c3ccccc32)cc1,80%,–
11 µM,–,–,CN(C)CCCN1c2ccccc2Sc2ccc(Cl)cc21 [CHLORPROMAZINE],–,–
> 250 µM,–,–,COc1ccc(CN2C(=O)COc3ccccc32)cc1,100%,–
6 µM,–,–,COc1ccc(CCN(C)CCn2c3ccccc3c3ccccc32)cc1,9%,55%
10 µM,–,–,COc1ccc(CCN(C)CCC=C2c3ccccc3CCc3ccccc32)cc1OC,79%,–
